Laboratory results from ChEMBL document CHEMBL5214907 (J Med Chem, 2021).
pIC50: −log10 of the molar value. Active and inactive are the calls of the source. The rule behind the calls is not given here.

What was measured:
[1] = target: Neuronal acetylcholine receptor; alpha9/alpha10 (Homo sapiens, UniProt Q9GZZ6+Q9UGM1); test: Inhibition of human alpha9alpha10 nAChR expressed in xenopus oocytes assessed as inhibition of Ach- induced response at -70 mV holding potential and measured for 1 to 5 days in presence of Ach stimulation by voltage-clamp based electrophysiological method; type: cell-based, Oocyte
Neuronal acetylcholine receptor; alpha9/alpha10, sequence (Q9UGM1 whole entry): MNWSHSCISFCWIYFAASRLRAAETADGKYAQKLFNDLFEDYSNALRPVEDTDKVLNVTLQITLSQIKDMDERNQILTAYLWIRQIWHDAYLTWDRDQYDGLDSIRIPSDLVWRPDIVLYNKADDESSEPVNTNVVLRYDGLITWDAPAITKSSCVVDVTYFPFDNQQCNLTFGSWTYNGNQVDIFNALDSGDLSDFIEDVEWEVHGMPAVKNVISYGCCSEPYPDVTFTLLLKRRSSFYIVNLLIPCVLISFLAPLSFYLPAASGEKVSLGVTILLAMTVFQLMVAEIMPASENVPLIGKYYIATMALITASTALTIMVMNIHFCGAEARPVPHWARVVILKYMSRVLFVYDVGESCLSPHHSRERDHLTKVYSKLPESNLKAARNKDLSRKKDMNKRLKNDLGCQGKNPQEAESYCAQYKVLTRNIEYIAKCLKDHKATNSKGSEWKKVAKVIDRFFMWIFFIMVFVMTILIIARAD
Neuronal acetylcholine receptor; alpha9/alpha10, sequence (Q9GZZ6 whole entry): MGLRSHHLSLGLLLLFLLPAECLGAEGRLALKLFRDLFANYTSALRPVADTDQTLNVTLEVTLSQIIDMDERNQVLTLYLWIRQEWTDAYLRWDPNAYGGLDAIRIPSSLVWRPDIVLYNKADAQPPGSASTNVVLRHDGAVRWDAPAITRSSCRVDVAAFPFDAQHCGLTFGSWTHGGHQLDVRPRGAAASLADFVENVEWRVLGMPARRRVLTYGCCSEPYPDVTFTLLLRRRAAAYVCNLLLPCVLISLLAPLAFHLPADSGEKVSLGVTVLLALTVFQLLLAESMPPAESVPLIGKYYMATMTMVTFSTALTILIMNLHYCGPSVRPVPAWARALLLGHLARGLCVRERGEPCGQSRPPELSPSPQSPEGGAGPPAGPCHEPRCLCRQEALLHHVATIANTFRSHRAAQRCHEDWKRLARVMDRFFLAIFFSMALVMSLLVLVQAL
In short: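 Two-electrode voltage clamp on Xenopus oocytes expressing human α9α10, recorded 1–5 d after injection. Held at −70 mV at room temperature in Ca²⁺-containing ND-96. A 1 s pulse of 100 µM ACh was given every 60 s and peptide was flowed on. IC50 with 95% CI from 3–5 separate oocytes.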

[2] = target: Nicotinic acetylcholine receptor alpha9/alpha10 (Rattus norvegicus, UniProt P43144+Q9JLB5); type: cell-based, Oocyte
Nicotinic acetylcholine receptor alpha9/alpha10, sequence (P43144 whole entry): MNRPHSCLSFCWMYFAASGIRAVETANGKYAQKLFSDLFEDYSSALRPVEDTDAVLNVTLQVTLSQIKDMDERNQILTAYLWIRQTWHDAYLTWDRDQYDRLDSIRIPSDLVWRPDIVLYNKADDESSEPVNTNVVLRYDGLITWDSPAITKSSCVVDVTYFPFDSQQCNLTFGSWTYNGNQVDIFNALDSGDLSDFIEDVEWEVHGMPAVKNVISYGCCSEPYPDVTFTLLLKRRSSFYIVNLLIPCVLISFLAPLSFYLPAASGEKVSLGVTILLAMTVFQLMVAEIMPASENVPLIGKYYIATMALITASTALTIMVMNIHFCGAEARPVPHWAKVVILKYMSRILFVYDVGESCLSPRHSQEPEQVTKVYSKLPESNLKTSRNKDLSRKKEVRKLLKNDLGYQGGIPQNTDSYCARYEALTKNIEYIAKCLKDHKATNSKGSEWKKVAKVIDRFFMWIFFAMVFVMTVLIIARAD
Nicotinic acetylcholine receptor alpha9/alpha10, sequence (Q9JLB5 whole entry): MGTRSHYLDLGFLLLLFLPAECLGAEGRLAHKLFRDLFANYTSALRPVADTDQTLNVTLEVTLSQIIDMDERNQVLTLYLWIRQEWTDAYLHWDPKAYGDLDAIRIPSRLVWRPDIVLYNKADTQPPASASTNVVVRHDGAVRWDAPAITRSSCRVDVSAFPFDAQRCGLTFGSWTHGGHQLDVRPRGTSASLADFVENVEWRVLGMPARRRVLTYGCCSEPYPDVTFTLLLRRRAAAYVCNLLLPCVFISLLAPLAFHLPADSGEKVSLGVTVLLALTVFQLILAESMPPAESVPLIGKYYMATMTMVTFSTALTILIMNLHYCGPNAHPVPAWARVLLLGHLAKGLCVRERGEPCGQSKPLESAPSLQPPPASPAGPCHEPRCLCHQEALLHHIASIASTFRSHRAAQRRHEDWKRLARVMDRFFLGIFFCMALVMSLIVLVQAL

[3] = Inhibition of human alpha6/alpha3beta2beta3 nAChR expressed in xenopus oocytes assessed as inhibition of Ach- induced response at -70 mV holding potential and measured for 1 to 5 days in presence of Ach stimulation by voltage-clamp based electrophysiological method; type: cell-based; conditions: Oocyte
In short: (§1)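 Xenopus oocytes expressing cloned rat or human nAChR subtypes, recorded 1–5 d after injection. Held at −70 mV at room temperature and pulsed with ACh for 1 s every 60 s while peptide was flowed on. Where noted, Ba²⁺ replaced Ca²⁺ to limit current run-up after block. Values from 3–5 separate oocytes.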

[4] = target: Neuronal acetylcholine receptor; alpha4/beta4 (Rattus norvegicus, UniProt P09483+P12392); test: Inhibition of rat alpha4beta4 nAChR expressed in xenopus oocytes assessed as inhibition of Ach- induced response at -70 mV holding potential and measured for 1 to 5 days in presence of Ach stimulation by voltage-clamp based electrophysiological method; type: cell-based, Oocyte; in short: as §1
[5] = target: Neuronal acetylcholine receptor; alpha3/beta2 (Homo sapiens, UniProt P17787+P32297); test: Inhibition of human alpha3beta2 nAChR expressed in xenopus oocytes assessed as inhibition of Ach- induced response at -70 mV holding potential and measured for 1 to 5 days in presence of Ach stimulation by voltage-clamp based electrophysiological method; type: cell-based, Oocyte; in short: as §1
[6] = target: Nicotinic acetylcholine receptor alpha6/alpha3/beta2/beta3 (Rattus norvegicus, UniProt P04757+P12390+P12391+P43143); test: Inhibition of rat alpha6/alpha3beta2beta3 nAChR expressed in xenopus oocytes assessed as inhibition of Ach- induced response at -70 mV holding potential and measured for 1 to 5 days in presence of Ach stimulation by voltage-clamp based electrophysiological method; type: cell-based, Oocyte; in short: as §1
[7] = target: Neuronal acetylcholine receptor; alpha4/beta2 (Homo sapiens, UniProt P17787+P43681); test: Inhibition of human alpha4beta2 nAChR expressed in xenopus oocytes assessed as inhibition of Ach- induced response at -70 mV holding potential and measured for 1 to 5 days in presence of Ach stimulation by voltage-clamp based electrophysiological method; type: cell-based, Oocyte; in short: as §1
[8] = target: Neuronal acetylcholine receptor subunit alpha-7 (Homo sapiens, UniProt P36544); test: Inhibition of human alpha7 nAChR expressed in xenopus oocytes assessed as inhibition of Ach- induced response at -70 mV holding potential and measured for 1 to 5 days in presence of Ach stimulation by voltage-clamp based electrophysiological method; type: cell-based, Oocyte; in short: as §1
[9] = target: Neuronal acetylcholine receptor; alpha2/beta4 (Homo sapiens, UniProt P30926+Q15822); test: Inhibition of human alpha2beta4 nAChR expressed in xenopus oocytes assessed as inhibition of Ach- induced response at -70 mV holding potential and measured for 1 to 5 days in presence of Ach stimulation by voltage-clamp based electrophysiological method; type: cell-based, Oocyte; in short: as §1
[10] = target: Neuronal acetylcholine receptor; alpha3/beta2 (Rattus norvegicus, UniProt P04757+P12390); test: Inhibition of rat alpha3beta2 nAChR expressed in xenopus oocytes assessed as inhibition of Ach- induced response at -70 mV holding potential and measured for 1 to 5 days in presence of Ach stimulation by voltage-clamp based electrophysiological method; type: cell-based, Oocyte; in short: as §1
[11] = target: Neuronal acetylcholine receptor; alpha3/beta4 (Homo sapiens, UniProt P30926+P32297); test: Inhibition of human alpha3beta4 nAChR expressed in xenopus oocytes assessed as inhibition of Ach- induced response at -70 mV holding potential and measured for 1 to 5 days in presence of Ach stimulation by voltage-clamp based electrophysiological method; type: cell-based, Oocyte; in short: as §1
Neuronal acetylcholine receptor; alpha3/beta4 (Homo sapiens, UniProt P30926+P32297), sequence (P30926 whole entry): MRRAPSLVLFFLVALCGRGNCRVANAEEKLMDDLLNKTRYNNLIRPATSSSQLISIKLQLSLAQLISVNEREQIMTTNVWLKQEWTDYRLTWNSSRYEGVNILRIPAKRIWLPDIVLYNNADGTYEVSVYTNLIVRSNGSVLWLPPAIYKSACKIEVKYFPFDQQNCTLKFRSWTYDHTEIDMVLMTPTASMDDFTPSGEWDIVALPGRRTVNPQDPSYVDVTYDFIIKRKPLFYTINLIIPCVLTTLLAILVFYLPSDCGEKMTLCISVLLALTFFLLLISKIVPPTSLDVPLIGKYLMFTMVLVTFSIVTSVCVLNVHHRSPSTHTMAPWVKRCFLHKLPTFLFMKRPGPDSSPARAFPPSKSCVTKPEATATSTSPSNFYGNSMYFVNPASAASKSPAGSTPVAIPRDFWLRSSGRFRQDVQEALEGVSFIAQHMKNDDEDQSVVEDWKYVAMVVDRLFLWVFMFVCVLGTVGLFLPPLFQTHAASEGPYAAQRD
Neuronal acetylcholine receptor; alpha3/beta4 (Homo sapiens, UniProt P30926+P32297), sequence (P32297 whole entry): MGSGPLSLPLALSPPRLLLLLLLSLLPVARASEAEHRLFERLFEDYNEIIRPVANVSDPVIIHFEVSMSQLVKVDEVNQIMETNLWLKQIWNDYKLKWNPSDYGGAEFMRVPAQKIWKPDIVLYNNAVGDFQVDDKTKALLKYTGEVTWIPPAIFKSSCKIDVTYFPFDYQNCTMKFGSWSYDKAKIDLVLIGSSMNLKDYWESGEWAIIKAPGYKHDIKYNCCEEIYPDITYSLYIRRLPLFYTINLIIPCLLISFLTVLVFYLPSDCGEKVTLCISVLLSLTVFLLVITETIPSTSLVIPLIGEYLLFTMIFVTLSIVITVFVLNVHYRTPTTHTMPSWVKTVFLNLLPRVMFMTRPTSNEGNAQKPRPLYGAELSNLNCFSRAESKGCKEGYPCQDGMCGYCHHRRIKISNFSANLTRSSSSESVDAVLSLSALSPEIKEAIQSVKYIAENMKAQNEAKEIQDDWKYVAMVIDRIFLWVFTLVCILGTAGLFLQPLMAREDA

[12] = target: Neuronal acetylcholine receptor; alpha4/beta2 (Rattus norvegicus, UniProt P09483+P12390); test: Inhibition of rat alpha4beta2 nAChR expressed in xenopus oocytes assessed as inhibition of Ach- induced response at -70 mV holding potential and measured for 1 to 5 days in presence of Ach stimulation by voltage-clamp based electrophysiological method; type: cell-based, Oocyte; in short: as §1
[13] = target: Neuronal acetylcholine receptor; alpha2/beta4 (Rattus norvegicus, UniProt P12389+P12392); test: Inhibition of rat alpha2beta4 nAChR expressed in xenopus oocytes assessed as inhibition of Ach- induced response at -70 mV holding potential and measured for 1 to 5 days in presence of Ach stimulation by voltage-clamp based electrophysiological method; type: cell-based, Oocyte; in short: as §1
[14] = Inhibition of human alpha1beta1deltaepsilon nAChR expressed in xenopus oocytes assessed as inhibition of Ach- induced response at -70 mV holding potential and measured for 1 to 5 days in presence of Ach stimulation by voltage-clamp based electrophysiological method; type: cell-based; conditions: Oocyte; in short: as §1
[15] = target: Neuronal acetylcholine receptor; alpha2/beta2 (Homo sapiens, UniProt P17787+Q15822); test: Inhibition of human alpha2beta2 nAChR expressed in xenopus oocytes assessed as inhibition of Ach- induced response at -70 mV holding potential and measured for 1 to 5 days in presence of Ach stimulation by voltage-clamp based electrophysiological method; type: cell-based, Oocyte; in short: as §1
[16] = target: Nicotinic acetylcholine receptor alpha6/alpha3/beta4 (Homo sapiens, UniProt P30926+P32297+Q15825); test: Inhibition of human alpha6/alpha3beta4 nAChR expressed in xenopus oocytes assessed as inhibition of Ach- induced response at -70 mV holding potential and measured for 1 to 5 days in presence of Ach stimulation by voltage-clamp based electrophysiological method; type: cell-based, Oocyte; in short: as §1
Nicotinic acetylcholine receptor alpha6/alpha3/beta4 (Homo sapiens, UniProt P30926+P32297+Q15825), sequence (P30926 whole entry): as the sequence (P30926 whole entry) above
Nicotinic acetylcholine receptor alpha6/alpha3/beta4 (Homo sapiens, UniProt P30926+P32297+Q15825), sequence (P32297 whole entry): as the sequence (P32297 whole entry) above
Nicotinic acetylcholine receptor alpha6/alpha3/beta4 (Homo sapiens, UniProt P30926+P32297+Q15825), sequence (Q15825 whole entry): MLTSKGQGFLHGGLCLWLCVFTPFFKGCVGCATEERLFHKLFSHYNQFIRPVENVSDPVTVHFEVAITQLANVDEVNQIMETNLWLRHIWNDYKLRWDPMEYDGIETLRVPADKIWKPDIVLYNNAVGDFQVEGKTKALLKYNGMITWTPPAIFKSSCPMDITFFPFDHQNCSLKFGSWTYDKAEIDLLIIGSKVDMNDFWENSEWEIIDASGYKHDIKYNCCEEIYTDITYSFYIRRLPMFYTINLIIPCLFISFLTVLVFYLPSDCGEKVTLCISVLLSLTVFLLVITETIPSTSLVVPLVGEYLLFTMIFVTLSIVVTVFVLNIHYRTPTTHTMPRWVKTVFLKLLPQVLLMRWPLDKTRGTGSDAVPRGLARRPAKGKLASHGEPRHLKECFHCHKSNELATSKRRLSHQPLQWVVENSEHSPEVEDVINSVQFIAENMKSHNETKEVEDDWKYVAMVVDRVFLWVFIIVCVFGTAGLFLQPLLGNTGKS

[17] = target: Nicotinic acetylcholine receptor alpha6/alpha3/beta4 (Rattus norvegicus, UniProt P04757+P12392+P43143); test: Inhibition of rat alpha6/alpha3beta4 nAChR expressed in xenopus oocytes assessed as inhibition of Ach- induced response at -70 mV holding potential and measured for 1 to 5 days in presence of Ach stimulation by voltage-clamp based electrophysiological method; type: cell-based, Oocyte; in short: as §1
[18] = target: Neuronal acetylcholine receptor; alpha4/beta4 (Homo sapiens, UniProt P30926+P43681); test: Inhibition of human alpha4beta4 nAChR expressed in xenopus oocytes assessed as inhibition of Ach- induced response at -70 mV holding potential and measured for 1 to 5 days in presence of Ach stimulation by voltage-clamp based electrophysiological method; type: cell-based, Oocyte; in short: as §1
[19] = target: Neuronal acetylcholine receptor subunit alpha-7 (Rattus norvegicus, UniProt Q05941); test: Inhibition of rat alpha7 nAChR expressed in xenopus oocytes assessed as inhibition of Ach- induced response at -70 mV holding potential and measured for 1 to 5 days in presence of Ach stimulation by voltage-clamp based electrophysiological method; type: cell-based, Oocyte; in short: as §1
Neuronal acetylcholine receptor subunit alpha-7 (Rattus norvegicus, UniProt Q05941), sequence (Q05941 whole entry): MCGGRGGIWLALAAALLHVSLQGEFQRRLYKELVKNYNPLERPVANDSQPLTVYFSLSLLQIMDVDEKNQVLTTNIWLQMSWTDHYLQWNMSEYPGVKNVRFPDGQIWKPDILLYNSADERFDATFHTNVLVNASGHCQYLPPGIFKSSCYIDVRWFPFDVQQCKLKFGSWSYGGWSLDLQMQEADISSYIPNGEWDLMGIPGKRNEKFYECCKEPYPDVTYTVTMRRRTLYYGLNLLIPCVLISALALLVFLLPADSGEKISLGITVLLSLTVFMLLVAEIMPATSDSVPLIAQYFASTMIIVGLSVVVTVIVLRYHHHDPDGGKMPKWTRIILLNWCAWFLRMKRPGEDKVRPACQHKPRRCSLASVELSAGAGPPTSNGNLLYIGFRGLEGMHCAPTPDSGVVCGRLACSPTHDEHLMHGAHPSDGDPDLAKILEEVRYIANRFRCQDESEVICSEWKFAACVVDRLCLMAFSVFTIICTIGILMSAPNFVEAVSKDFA

Mus musculus = test: Analgesic activity against oxaliplatin-induced peripheral neuropathic pain mouse model assessed as reversal of oxaliplatin-induced cold allodynia by measuring withdrawal latency at 4 to 40 microg/kg, sc for 22 days (5 days per week) and measured after 24 hrs post-injection by cold-plate test chamber analysis; type: functional, organism-based; conditions: dose 4-40 µg/kg, time 22.0 day
In short: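 Mice, 8 per group. Oxaliplatin 3.5 mg/kg i.p. and peptide 4 or 40 µg/kg s.c., both in sterile 0.9% NaCl, given daily Wed–Fri and Mon–Tue through day 22; controls received saline. Cold allodynia tested on days 8, 15 and 22, 24 h after the last injection. Cold plate: 2–5 min acclimation at 23 °C, then cooled 10 °C/min until both forepaws lifted with shaking or licking. Mean ± SEM versus vehicle.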

[20] = target: Neuronal acetylcholine receptor; alpha3/beta4 (Rattus norvegicus, UniProt P04757+P12392); test: Inhibition of rat alpha3beta4 nAChR expressed in xenopus oocytes assessed as inhibition of Ach- induced response at -70 mV holding potential and measured for 1 to 5 days in presence of Ach stimulation by voltage-clamp based electrophysiological method; type: cell-based, Oocyte; in short: as §1
[21] = target: Neuronal acetylcholine receptor; alpha2/beta2 (Rattus norvegicus, UniProt P12389+P12390); test: Inhibition of rat alpha2beta2 nAChR expressed in xenopus oocytes assessed as inhibition of Ach- induced response at -70 mV holding potential and measured for 1 to 5 days in presence of Ach stimulation by voltage-clamp based electrophysiological method; type: cell-based, Oocyte; in short: as §1

SMILES: C[C@@H](O)[C@@H]1NC(=O)[C@@H]2CSSC[C@@H](C(=O)N[C@@H](Cc3ccc(O)cc3)C(=O)O)NC(=O)[C@H](CCC(N)=O)NC(=O)[C@H](Cc3ccc(O)c(I)c3)NC(=O)[C@H](CCCNC(=N)N)NC(=O)[C@H](CSSC[C@@H](NC(=O)CN)C(=O)N2)NC(=O)[C@H](CCCNC(N)=O)NC(=O)[C@@H]2CCCN2C(=O)[C@H](CC(=O)O)NC1=O
- pIC50 [1]: 8.85

SMILES: N=C(N)NCCC[C@H](NC(=O)[C@@H]1CSSC[C@@H]2NC(=O)[C@@H](NC(=O)CN)CSSC[C@H](NC(=O)[C@H](CCCNC(=N)N)NC(=O)[C@@H]3CCCN3C(=O)[C@H](CC(=O)O)NC(=O)[C@H](CO)NC2=O)C(=O)N[C@@H](CCCNC(N)=O)C(=O)N[C@@H](Cc2ccc(O)cc2)C(=O)N[C@@H](CCCNC(=N)N)C(=O)N1)C(=O)O
- pIC50 [2]: 8.83

SMILES: C[C@@H](O)[C@@H]1NC(=O)[C@H]2NC(=O)[C@H](NC(=O)CN)CSSC[C@H](NC(=O)[C@H](CCCNC(=N)N)NC(=O)[C@@H]3CCCN3C(=O)[C@H](CC(=O)O)NC1=O)C(=O)N[C@@H](CCCNC(=N)N)C(=O)N[C@@H](Cc1ccc(O)c(I)c1)C(=O)N[C@@H](CCCN)C(=O)N[C@H](C(=O)N[C@H](CC(=O)N[C@@H](CCCNC(=N)N)C(=O)O)Cc1ccc(O)cc1)CSSC2(C)C
- pIC50 [3]: < 5.00
- pIC50 [4]: < 5.00
- pIC50 [5]: < 5.00
- pIC50 [6]: < 5.00
- pIC50 [7]: < 5.00
- pIC50 [8]: 6.94
- pIC50 [9]: < 5.00
- pIC50 [10]: < 5.00
- pIC50 [11]: < 5.00
- pIC50 [12]: < 5.00
- pIC50 [13]: < 5.00
- pIC50 [14]: < 5.00
- pIC50 [2]: 9.41
- pIC50 [15]: < 5.00
- pIC50 [16]: < 5.00
- pIC50 [17]: < 5.00
- pIC50 [18]: < 5.00
- pIC50 [1]: 10.30
- pIC50 [19]: < 6.48
- Activity (Mus musculus): Active
- pIC50 [20]: < 5.00
- pIC50 [21]: < 5.00

SMILES: C[C@@H](O)[C@@H]1NC(=O)[C@H]2NC(=O)[C@H](NC(=O)CN)CSSC[C@H](NC(=O)[C@H](CCCNC(=N)N)NC(=O)[C@@H]3CCCN3C(=O)[C@H](CC(=O)O)NC1=O)C(=O)N[C@@H](CCCNC(=N)N)C(=O)N[C@@H](Cc1ccc(O)c(I)c1)C(=O)N[C@@H](CCCN)C(=O)N[C@H](C(=O)N[C@H](CC(=O)N[C@@H](CCCNC(N)=O)C(=O)O)Cc1ccc(O)cc1)CSSC2(C)C
- pIC50 [1]: 9.59

SMILES: C[C@@H](O)[C@@H]1NC(=O)[C@H]2NC(=O)[C@H](NC(=O)CN)CSSC[C@H](NC(=O)[C@H](CCCNC(=N)N)NC(=O)[C@@H]3CCCN3C(=O)[C@H](CC(=O)O)NC1=O)C(=O)N[C@@H](CCCNC(=N)N)C(=O)N[C@@H](Cc1ccc(O)c(I)c1)C(=O)N[C@@H](CCCN)C(=O)N[C@H](C(=O)N[C@H](CC(=O)N[C@@H](CCCCN)C(=O)O)Cc1ccc(O)cc1)CSSC2(C)C
- pIC50 [1]: 9.44
